Laboratory results: ChEMBL document CHEMBL1250448, “Inhibitor hijacking of Akt activation” (Nat Chem Biol, 2009)

Biological target: Mitogen-activated protein kinase kinase kinase 8 (Homo sapiens) (UniProt P41279)
Experiment: Inhibition of MAP3K8 at 1 uM in presence of 100 uM ATP by Select Screen kinase assay relative to untreated control
How it was run: (§1)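 Single-concentration profiling at 1 μM against a panel of 220 purified kinases, run as an outsourced SelectScreen kinase profiling service. Activity is expressed as percent inhibition.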

Sequence of Mitogen-activated protein kinase kinase kinase 8 (Homo sapiens) (P41279 whole entry): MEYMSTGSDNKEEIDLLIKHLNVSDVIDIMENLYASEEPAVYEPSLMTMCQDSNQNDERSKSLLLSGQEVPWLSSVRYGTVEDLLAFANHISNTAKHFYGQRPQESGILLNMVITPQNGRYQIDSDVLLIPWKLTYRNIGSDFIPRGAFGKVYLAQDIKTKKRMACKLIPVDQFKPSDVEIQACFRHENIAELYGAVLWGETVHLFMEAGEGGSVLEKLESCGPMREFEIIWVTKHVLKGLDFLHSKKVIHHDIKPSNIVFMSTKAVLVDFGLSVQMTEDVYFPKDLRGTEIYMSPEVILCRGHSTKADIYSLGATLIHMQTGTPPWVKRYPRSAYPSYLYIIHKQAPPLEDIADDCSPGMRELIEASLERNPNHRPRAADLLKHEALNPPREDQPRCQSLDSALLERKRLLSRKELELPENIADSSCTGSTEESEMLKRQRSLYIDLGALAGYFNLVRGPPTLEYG

Point of comparison: `Cc1n[nH]c2ccc(-c3cncc(OC[C@@H](N)Cc4c[nH]c5ccccc45)c3)cc12`, inhibition 50%. Against it:
- COc1ccccc1N1CCN(c2ncnc3[nH]nc(Br)c23)CC1 — lower, 17%
- O=C(NCCCNc1nc(Nc2cccc(NC(=O)N3CCCC3)c2)ncc1I)c1cccs1 — higher, 54%

Biological target: T1, Ephrin type-A receptor 8 (Homo sapiens) (UniProt P29322)
T1 sequence (whole entry): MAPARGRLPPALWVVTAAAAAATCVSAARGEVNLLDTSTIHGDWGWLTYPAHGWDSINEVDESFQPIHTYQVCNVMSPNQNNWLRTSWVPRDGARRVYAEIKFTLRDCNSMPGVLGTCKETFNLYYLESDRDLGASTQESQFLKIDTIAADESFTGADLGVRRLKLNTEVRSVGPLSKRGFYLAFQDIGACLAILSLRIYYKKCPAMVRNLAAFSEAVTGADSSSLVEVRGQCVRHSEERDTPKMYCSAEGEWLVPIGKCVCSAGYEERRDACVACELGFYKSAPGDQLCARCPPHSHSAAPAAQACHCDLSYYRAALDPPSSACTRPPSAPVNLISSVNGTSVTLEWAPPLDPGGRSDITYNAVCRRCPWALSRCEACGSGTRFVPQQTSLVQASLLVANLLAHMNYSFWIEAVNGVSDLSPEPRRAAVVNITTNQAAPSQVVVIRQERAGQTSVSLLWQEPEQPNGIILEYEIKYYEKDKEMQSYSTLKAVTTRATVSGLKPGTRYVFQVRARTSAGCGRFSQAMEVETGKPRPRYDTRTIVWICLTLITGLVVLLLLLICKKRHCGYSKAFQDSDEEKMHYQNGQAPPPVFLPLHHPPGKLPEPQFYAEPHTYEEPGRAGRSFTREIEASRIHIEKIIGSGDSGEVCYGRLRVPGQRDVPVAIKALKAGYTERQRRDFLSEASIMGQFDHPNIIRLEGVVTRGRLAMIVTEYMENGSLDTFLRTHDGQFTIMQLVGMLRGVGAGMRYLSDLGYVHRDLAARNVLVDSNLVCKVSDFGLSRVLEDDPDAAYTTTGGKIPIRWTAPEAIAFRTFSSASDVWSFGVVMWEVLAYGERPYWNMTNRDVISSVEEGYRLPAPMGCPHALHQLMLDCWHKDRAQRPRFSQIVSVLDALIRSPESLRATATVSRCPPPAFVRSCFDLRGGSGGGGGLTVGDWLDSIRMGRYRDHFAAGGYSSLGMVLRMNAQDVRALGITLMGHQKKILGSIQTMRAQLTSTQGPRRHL
Experiment: Inhibition of EPHA8 at 1 uM in presence of 10 uM ATP by Select Screen kinase assay relative to untreated control
How it was run: (§2)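 Single-point screen at 1 μM against a panel of 220 purified kinases, run by Invitrogen staff as a SelectScreen profiling service. Read-out is percent inhibition of kinase activity.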

Point of comparison: `Cc1n[nH]c2ccc(-c3cncc(OC[C@@H](N)Cc4c[nH]c5ccccc45)c3)cc12`, inhibition 3%. Against it:
- COc1ccccc1N1CCN(c2ncnc3[nH]nc(Br)c23)CC1 — higher, 16%
- O=C(NCCCNc1nc(Nc2cccc(NC(=O)N3CCCC3)c2)ncc1I)c1cccs1 — higher, 16%

Biological target: Proto-oncogene tyrosine-protein kinase Src (Homo sapiens) (UniProt P12931)
Experiment: Inhibition of SRC at 1 uM in presence of 10 uM ATP by Select Screen kinase assay relative to untreated control
How it was run: (§3)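 Commercial SelectScreen profiling panel of 220 purified kinases. Each kinase was tested at a single inhibitor concentration of 1 μM, and activity was expressed as percent inhibition.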

Sequence of Proto-oncogene tyrosine-protein kinase Src (Homo sapiens) (P12931 2-536 limits assumed): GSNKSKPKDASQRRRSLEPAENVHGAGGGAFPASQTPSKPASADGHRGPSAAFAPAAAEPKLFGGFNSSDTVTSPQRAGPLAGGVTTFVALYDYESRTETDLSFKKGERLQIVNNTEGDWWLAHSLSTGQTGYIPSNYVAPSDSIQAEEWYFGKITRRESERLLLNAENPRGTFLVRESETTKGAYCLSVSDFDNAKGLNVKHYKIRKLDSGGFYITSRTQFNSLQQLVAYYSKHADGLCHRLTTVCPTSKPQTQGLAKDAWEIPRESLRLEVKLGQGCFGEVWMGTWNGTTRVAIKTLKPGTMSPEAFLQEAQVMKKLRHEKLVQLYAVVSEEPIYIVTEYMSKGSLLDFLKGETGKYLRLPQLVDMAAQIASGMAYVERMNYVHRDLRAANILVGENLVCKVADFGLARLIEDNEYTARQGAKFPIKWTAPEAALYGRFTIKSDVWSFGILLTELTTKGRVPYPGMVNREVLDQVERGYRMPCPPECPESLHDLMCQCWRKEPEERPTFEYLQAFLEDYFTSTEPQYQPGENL

Point of comparison: `O=C(NCCCNc1nc(Nc2cccc(NC(=O)N3CCCC3)c2)ncc1I)c1cccs1`, inhibition 27%. Against it:
- COc1ccccc1N1CCN(c2ncnc3[nH]nc(Br)c23)CC1 — lower, 10%
- Cc1n[nH]c2ccc(-c3cncc(OC[C@@H](N)Cc4c[nH]c5ccccc45)c3)cc12 — lower, 11%

Biological target: Vascular endothelial growth factor receptor 3 (Homo sapiens) (UniProt P35916)
Experiment: Inhibition of FLT4 at 1 uM in presence of 10 uM ATP by Select Screen kinase assay relative to untreated control
How it was run: as §1

Sequence of Vascular endothelial growth factor receptor 3 (Homo sapiens) (P35916 whole entry): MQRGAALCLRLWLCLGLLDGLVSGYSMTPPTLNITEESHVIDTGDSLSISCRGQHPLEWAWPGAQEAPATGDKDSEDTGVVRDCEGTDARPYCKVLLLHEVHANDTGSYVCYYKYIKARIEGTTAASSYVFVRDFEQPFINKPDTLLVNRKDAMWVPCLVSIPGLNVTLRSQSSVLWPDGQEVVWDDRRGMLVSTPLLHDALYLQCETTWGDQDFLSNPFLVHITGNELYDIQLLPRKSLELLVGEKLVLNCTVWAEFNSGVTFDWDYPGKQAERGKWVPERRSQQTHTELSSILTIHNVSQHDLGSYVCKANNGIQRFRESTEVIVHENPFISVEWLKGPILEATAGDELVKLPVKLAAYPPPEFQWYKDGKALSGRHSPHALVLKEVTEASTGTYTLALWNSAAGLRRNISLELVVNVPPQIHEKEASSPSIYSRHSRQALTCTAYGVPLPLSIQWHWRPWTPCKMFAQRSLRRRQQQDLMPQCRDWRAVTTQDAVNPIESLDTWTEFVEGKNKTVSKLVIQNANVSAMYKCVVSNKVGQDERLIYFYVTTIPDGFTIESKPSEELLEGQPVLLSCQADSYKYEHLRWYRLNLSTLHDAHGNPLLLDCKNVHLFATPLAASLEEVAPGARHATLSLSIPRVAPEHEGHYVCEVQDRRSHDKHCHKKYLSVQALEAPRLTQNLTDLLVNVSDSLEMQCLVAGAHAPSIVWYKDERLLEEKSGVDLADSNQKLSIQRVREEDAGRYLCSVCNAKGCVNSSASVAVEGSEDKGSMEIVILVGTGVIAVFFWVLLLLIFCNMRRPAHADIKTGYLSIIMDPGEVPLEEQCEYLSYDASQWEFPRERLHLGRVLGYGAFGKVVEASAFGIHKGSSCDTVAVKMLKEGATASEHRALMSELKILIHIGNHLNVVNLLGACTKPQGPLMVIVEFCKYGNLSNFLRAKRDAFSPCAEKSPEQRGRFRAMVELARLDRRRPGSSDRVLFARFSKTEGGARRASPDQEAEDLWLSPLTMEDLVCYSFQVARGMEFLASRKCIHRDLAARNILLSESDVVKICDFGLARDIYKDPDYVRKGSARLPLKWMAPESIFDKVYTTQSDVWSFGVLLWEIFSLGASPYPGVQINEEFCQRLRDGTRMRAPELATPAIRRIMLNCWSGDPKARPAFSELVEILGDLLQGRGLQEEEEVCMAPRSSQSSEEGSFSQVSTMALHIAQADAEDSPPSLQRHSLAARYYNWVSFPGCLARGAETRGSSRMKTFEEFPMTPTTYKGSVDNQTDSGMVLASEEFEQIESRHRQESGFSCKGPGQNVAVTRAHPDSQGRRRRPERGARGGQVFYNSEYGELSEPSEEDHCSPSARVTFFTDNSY

Point of comparison: `O=C(NCCCNc1nc(Nc2cccc(NC(=O)N3CCCC3)c2)ncc1I)c1cccs1`, inhibition 70%. Against it:
- COc1ccccc1N1CCN(c2ncnc3[nH]nc(Br)c23)CC1 — lower, 45%
- Cc1n[nH]c2ccc(-c3cncc(OC[C@@H](N)Cc4c[nH]c5ccccc45)c3)cc12 — lower, 1%

Biological target: Receptor tyrosine-protein kinase erbB-2 (Homo sapiens) (UniProt P04626)
Experiment: Inhibition of ERBB2 at 1 uM in presence of 10 uM ATP by Select Screen kinase assay relative to untreated control
How it was run: as §2

Sequence of Receptor tyrosine-protein kinase erbB-2 (Homo sapiens) (P04626 whole entry): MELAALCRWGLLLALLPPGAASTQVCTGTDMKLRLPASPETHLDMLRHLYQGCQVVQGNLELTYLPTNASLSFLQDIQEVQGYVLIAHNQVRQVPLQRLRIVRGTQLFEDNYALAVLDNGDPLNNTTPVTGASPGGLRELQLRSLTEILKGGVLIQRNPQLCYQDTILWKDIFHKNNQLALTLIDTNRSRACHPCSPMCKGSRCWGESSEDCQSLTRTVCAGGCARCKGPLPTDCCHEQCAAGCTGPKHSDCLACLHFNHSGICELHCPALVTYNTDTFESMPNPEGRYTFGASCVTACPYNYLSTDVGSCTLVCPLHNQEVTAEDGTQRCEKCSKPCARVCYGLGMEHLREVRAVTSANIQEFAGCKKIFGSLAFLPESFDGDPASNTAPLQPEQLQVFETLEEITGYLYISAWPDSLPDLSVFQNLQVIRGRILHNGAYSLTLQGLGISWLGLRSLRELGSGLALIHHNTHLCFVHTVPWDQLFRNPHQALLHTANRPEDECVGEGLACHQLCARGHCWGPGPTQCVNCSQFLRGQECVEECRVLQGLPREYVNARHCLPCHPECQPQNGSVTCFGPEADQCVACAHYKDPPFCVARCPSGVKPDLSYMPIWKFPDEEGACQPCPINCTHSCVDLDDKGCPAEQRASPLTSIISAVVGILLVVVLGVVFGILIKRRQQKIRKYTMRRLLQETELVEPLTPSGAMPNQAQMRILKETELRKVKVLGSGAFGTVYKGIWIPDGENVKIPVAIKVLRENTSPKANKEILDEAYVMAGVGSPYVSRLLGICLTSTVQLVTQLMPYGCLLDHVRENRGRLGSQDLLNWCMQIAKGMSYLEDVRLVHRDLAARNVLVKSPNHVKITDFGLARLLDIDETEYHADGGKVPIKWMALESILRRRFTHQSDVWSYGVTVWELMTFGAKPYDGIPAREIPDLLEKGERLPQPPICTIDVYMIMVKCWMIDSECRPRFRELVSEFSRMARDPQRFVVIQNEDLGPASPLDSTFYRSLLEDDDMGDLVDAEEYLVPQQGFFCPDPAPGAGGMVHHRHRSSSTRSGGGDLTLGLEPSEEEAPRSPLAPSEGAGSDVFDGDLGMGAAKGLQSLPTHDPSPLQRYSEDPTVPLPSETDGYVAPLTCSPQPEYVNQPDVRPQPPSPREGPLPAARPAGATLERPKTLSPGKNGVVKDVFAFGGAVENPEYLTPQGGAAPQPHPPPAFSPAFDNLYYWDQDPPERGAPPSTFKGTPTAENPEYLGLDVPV

Point of comparison: `COc1ccccc1N1CCN(c2ncnc3[nH]nc(Br)c23)CC1`, inhibition 8%. Against it:
- O=C(NCCCNc1nc(Nc2cccc(NC(=O)N3CCCC3)c2)ncc1I)c1cccs1 — higher, 10%
- Cc1n[nH]c2ccc(-c3cncc(OC[C@@H](N)Cc4c[nH]c5ccccc45)c3)cc12 — lower, -6%

Biological target: T2, Serine/threonine-protein kinase Nek1 (Homo sapiens) (UniProt Q96PY6)
T2 sequence (whole entry): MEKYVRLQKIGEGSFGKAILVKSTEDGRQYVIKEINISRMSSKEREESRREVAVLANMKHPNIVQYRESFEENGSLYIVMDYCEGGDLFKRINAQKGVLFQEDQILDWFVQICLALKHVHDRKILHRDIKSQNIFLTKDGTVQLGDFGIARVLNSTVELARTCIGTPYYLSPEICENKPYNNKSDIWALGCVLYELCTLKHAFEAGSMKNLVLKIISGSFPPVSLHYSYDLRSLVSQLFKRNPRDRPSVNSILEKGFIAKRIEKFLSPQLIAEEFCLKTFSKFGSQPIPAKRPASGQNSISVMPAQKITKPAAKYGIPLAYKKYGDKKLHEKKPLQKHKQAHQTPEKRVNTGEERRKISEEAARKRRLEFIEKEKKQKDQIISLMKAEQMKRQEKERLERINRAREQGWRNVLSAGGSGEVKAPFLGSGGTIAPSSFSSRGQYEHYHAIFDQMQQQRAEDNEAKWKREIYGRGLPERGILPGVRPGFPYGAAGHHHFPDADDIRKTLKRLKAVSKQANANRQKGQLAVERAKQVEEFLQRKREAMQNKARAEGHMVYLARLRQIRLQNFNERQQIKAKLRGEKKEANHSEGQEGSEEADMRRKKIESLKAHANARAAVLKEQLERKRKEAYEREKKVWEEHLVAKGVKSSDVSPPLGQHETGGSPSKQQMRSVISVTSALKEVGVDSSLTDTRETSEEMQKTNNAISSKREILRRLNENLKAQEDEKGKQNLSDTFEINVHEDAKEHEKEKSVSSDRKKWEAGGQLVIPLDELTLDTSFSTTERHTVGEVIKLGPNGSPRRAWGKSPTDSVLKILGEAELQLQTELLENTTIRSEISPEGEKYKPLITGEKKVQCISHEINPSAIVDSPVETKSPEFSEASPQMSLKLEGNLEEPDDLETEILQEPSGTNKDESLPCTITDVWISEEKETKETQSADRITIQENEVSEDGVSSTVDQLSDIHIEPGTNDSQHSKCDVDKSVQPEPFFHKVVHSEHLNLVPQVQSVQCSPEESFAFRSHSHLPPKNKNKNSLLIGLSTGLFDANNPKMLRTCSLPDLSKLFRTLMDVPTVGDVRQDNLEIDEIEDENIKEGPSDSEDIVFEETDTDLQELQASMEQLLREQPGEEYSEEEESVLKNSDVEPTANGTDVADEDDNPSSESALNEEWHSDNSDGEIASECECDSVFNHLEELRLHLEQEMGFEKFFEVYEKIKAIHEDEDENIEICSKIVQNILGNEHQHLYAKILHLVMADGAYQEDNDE
Experiment: Inhibition of NEK1 at 1 uM in presence of 10 uM ATP by Select Screen kinase assay relative to untreated control
How it was run: as §1

Point of comparison: `COc1ccccc1N1CCN(c2ncnc3[nH]nc(Br)c23)CC1`, inhibition 18%. Against it:
- O=C(NCCCNc1nc(Nc2cccc(NC(=O)N3CCCC3)c2)ncc1I)c1cccs1 — higher, 92%
- Cc1n[nH]c2ccc(-c3cncc(OC[C@@H](N)Cc4c[nH]c5ccccc45)c3)cc12 — higher, 44%

Biological target: SRSF protein kinase 2 (Homo sapiens) (UniProt P78362)
Experiment: Inhibition of SRPK2 at 1 uM in presence of 10 uM ATP by Select Screen kinase assay relative to untreated control
How it was run: as §3

Sequence of SRSF protein kinase 2 (Homo sapiens) (P78362 whole entry, looked up): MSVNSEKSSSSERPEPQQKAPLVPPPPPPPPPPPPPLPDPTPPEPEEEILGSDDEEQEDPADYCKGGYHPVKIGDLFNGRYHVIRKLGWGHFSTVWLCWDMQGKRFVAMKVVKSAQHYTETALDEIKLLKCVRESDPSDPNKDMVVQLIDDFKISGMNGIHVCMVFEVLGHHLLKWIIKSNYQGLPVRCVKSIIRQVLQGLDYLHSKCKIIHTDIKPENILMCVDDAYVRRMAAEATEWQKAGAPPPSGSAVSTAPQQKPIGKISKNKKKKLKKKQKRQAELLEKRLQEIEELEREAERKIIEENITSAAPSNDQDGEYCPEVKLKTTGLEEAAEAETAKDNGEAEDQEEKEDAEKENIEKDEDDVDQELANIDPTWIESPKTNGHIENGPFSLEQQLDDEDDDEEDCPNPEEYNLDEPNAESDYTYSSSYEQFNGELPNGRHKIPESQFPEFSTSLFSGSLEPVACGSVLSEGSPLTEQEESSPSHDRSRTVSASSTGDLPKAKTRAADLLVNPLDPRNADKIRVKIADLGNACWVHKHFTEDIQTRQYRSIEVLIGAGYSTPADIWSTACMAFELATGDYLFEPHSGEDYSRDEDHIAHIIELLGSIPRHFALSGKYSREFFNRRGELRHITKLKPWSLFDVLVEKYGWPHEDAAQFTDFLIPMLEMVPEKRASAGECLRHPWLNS

Point of comparison: `O=C(NCCCNc1nc(Nc2cccc(NC(=O)N3CCCC3)c2)ncc1I)c1cccs1`, inhibition 5%. Against it:
- COc1ccccc1N1CCN(c2ncnc3[nH]nc(Br)c23)CC1 — lower, 4%
- Cc1n[nH]c2ccc(-c3cncc(OC[C@@H](N)Cc4c[nH]c5ccccc45)c3)cc12 — higher, 39%

Biological target: Casein kinase I isoform gamma-1 (Homo sapiens) (UniProt Q9HCP0)
Experiment: Inhibition of CSNK1G1 at 1 uM in presence of 10 uM ATP by Select Screen kinase assay relative to untreated control
How it was run: as §2

Sequence of Casein kinase I isoform gamma-1 (Homo sapiens) (Q9HCP0 whole entry, looked up, canonical isoform): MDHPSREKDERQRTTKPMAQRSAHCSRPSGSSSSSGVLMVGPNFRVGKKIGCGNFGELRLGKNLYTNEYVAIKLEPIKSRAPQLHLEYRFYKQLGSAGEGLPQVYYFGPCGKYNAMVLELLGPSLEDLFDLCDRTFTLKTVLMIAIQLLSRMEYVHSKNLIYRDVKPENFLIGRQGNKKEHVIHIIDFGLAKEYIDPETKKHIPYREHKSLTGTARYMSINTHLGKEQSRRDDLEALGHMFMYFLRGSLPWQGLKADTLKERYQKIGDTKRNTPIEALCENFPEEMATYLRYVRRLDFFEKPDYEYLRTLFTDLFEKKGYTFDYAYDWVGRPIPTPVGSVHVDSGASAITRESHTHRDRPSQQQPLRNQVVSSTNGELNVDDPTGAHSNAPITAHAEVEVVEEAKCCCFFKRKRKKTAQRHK

Point of comparison: `O=C(NCCCNc1nc(Nc2cccc(NC(=O)N3CCCC3)c2)ncc1I)c1cccs1`, inhibition 10%. Against it:
- COc1ccccc1N1CCN(c2ncnc3[nH]nc(Br)c23)CC1 — higher, 11%
- Cc1n[nH]c2ccc(-c3cncc(OC[C@@H](N)Cc4c[nH]c5ccccc45)c3)cc12 — higher, 62%
